In ChEMBL document CHEMBL4406851, “Design, synthesis and biological evaluation of cinnamic acid derivatives with synergetic neuroprotection and angiogenesis effect” (Eur J Med Chem, 2019):
The source made the active and inactive calls. The calls are words filed in the database; no cut-off is given here.

What was measured:
[1] = Inhibition of H2O2-induced apoptosis in human HBMEC2 cells assessed as necrotic cells at 1.56 uM preincubated for 24 hrs followed by H2O2 addition measured after 4 hrs by Annexin V-FITC/propidium iodide staining based flow cytometry (reference value: 0.4 %); type: functional, HBMEC-2; set-up: scale not given: the % may be the effect or the level left
How it was run: (§1)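 Cells were seeded at 3.5×10^4 cells/mL in 6-well plates at 37 °C, 5% CO2. Compound was added at three concentrations for 24 h, then H2O2 (4.8 mM stock solution) to model and drug wells for 4 h. Cells were collected, washed in cold PBS and resuspended in annexin-binding buffer. Staining was annexin V-FITC 10 min, then PI 5 min, in the dark, followed by flow cytometry with quadrant gating.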

HBMEC-2 [2] = experiment: Protection against H2O2-induced mitochondrial dysfunction in human HBMEC2 cells assessed as recovery of mitochondrial membrane potential at 1.56 to 6.25 uM preincubated for 24 hrs followed by H202 addition measured after 4 hrs by Rh123 staining based inverted light microscopic analysis; type: functional, cell-based
How it was run: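 Cells in 96-well plates (3.5×10^4 cells/mL) were grown 24 h. They were pretreated 24 h with compound at three concentrations, then exposed to H2O2 (4.8 mM stock) for 4 h. Medium was removed and Rh123 added for 30 min at 37 °C. Cells were washed twice in cold PBS and examined immediately under an inverted microscope for green fluorescence.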

HBMEC-2 [3] = experiment: Protection against H2O2-induced apoptosis in human HBMEC2 cells assessed as increase in cell number preincubated for 24 hrs followed by H2O2 addition measured after 4 hrs by DAPI staining based inverted phase contrast microscopic analysis; type: functional
How it was run: (§2)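 Cells at 3.5×10^4 cells/mL in 24-well plates were pretreated 24 h with compound at three concentrations, then H2O2 (4.8 mM stock) for 4 h. After PBS washes, cells were fixed in 4% paraformaldehyde/70% cold ethanol for 10 min. Staining was 6% Giemsa or DAPI for 5 min in the dark. Random fields were photographed at 200× by microscope, alongside control and model groups.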

[4] = Inhibition of H2O2-induced apoptosis in human HBMEC2 cells assessed as necrotic cells at 6.25 uM preincubated for 24 hrs followed by H2O2 addition measured after 4 hrs by Annexin V-FITC/propidium iodide staining based flow cytometry (reference value: 0.4 %); type: functional, HBMEC-2; set-up: scale not given: the % may be the effect or the level left; how it was run: as §1
[5] = Inhibition of H2O2-induced apoptosis in human HBMEC2 cells assessed as necrotic cells at 3.13 uM preincubated for 24 hrs followed by H2O2 addition measured after 4 hrs by Annexin V-FITC/propidium iodide staining based flow cytometry (reference value: 0.4 %); type: functional, HBMEC-2; set-up: scale not given: the % may be the effect or the level left; how it was run: as §1
HBMEC-2 [6] = experiment: Protection against H2O2-induced apoptosis in human HBMEC2 cells assessed as decrease in nuclear fragmentation preincubated for 24 hrs followed by H2O2 addition measured after 4 hrs by DAPI staining based inverted phase contrast microscopic analysis; type: functional, cell-based; how it was run: as §2
SH-SY5Y [7] = experiment: Inhibition of H2O2-induced apoptosis in human SH-SY5Y cells assessed as normal cells at 3.13 uM preincubated for 24 hrs followed by H2O2 addition measured after 4 hrs by Annexin V-FITC/propidium iodide staining based flow cytometry (reference value: 67.2 %); type: functional; set-up: scale not given: the % may be the effect or the level left; how it was run: as §1
[8] = Inhibition of H2O2-induced apoptosis in human HBMEC2 cells assessed as late apoptotic cells at 1.56 uM preincubated for 24 hrs followed by H2O2 addition measured after 4 hrs by Annexin V-FITC/propidium iodide staining based flow cytometry (reference value: 29.4 %); type: functional, HBMEC-2; set-up: scale not given: the % may be the effect or the level left; how it was run: as §1
Chorioallantoic membrane = experiment: Induction of angiogenesis in chicken chorioallantoic membrane assessed as increase in microvessel formation at 1 mg/ml measured after 48 hrs by dissecting microscopic analysis; type: functional, cell membranes; conditions: Gallus gallus
How it was run: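 Fertile eggs were incubated 7 days at 37 °C and 60% humidity. A small window was opened at one end and the membrane was wetted with a drop of sterile saline. Test solution (0.5, 1 or 2 mg/mL) was applied to the allantoic membrane, with PBS for controls. After 48 h the membrane was separated from the shell, then viewed and photographed under a dissecting microscope.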

SH-SY5Y [9] = experiment: Inhibition of H2O2-induced apoptosis in human SH-SY5Y cells preincubated for 24 hrs followed by H2O2 addition measured after 4 hrs by Annexin V-FITC/propidium iodide staining based flow cytometry; type: functional, cell-based; how it was run: as §1
[10] = Inhibition of H2O2-induced apoptosis in human HBMEC2 cells assessed as late apoptotic cells at 6.25 uM preincubated for 24 hrs followed by H2O2 addition measured after 4 hrs by Annexin V-FITC/propidium iodide staining based flow cytometry (reference value: 29.4 %); type: functional, HBMEC-2; set-up: scale not given: the % may be the effect or the level left; how it was run: as §1
SH-SY5Y [11] = experiment: Inhibition of H2O2-induced apoptosis in human SH-SY5Y cells assessed as necrotic cells at 3.13 uM preincubated for 24 hrs followed by H2O2 addition measured after 4 hrs by Annexin V-FITC/propidium iodide staining based flow cytometry (reference value: 0.9 %); type: functional; set-up: scale not given: the % may be the effect or the level left; how it was run: as §1
[12] = Inhibition of H2O2-induced apoptosis in human HBMEC2 cells assessed as early apoptotic cells at 6.25 uM preincubated for 24 hrs followed by H2O2 addition measured after 4 hrs by Annexin V-FITC/propidium iodide staining based flow cytometry (reference value: 8.1 %); type: functional, HBMEC-2; set-up: scale not given: the % may be the effect or the level left; how it was run: as §1
SH-SY5Y [13] = experiment: Protection against H2O2-induced apoptosis in human SH-SY5Y cells assessed as reduction in cell shrinkage at 1.56 to 6.25 uM preincubated for 24 hrs followed by H2O2 addition measured after 4 hrs by Giemsa staining based inverted phase contrast microscopic analysis; type: functional; how it was run: as §2
SH-SY5Y [14] = experiment: Neuroprotective activity against H2O2-induced cell damage in human SH-SY5Y cells assessed as increase in cell viability preincubated for 24 hrs followed by H2O2 addition and measured after 4 hrs by MTT assay; type: functional, cell-based
How it was run: (§3)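 Cells at 3.5×10^4 cells/mL in 96-well plates were grown 24 h (37 °C, 5% CO2). Test agent was added at five concentrations for 24 h, then H2O2 (4.8 mM stock) to model and drug wells. After PBS washes, MTT (5 mg/mL) was added for 4 h, formazan was dissolved in DMSO and OD was read at 550 nm. Proliferation rate = (drug − injury OD)/(control − injury OD). EC50 came from a formula using maximum concentration and summed, maximal and minimal rates.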

SH-SY5Y [15] = experiment: Protection against H2O2-induced apoptosis in human SH-SY5Y cells assessed as increase in cell number at 1.56 to 6.25 uM preincubated for 24 hrs followed by H2O2 addition measured after 4 hrs by Giemsa staining based inverted phase contrast microscopic analysis; type: functional; how it was run: as §2
SH-SY5Y [16] = experiment: Inhibition of H2O2-induced apoptosis in human SH-SY5Y cells assessed as necrotic cells at 1.56 uM preincubated for 24 hrs followed by H2O2 addition measured after 4 hrs by Annexin V-FITC/propidium iodide staining based flow cytometry (reference value: 0.9 %); type: functional; set-up: scale not given: the % may be the effect or the level left; how it was run: as §1
[17] = Neuroprotective activity against H2O2-induced cell damage in human HBMEC2 cells assessed as increase in cell viability preincubated for 24 hrs followed by H2O2 addition and measured after 4 hrs by MTT assay; type: functional, cell-based; conditions: HBMEC-2; how it was run: as §3
SH-SY5Y [18] = experiment: Inhibition of H2O2-induced apoptosis in human SH-SY5Y cells assessed as early apoptotic cells at 6.25 uM preincubated for 24 hrs followed by H2O2 addition measured after 4 hrs by Annexin V-FITC/propidium iodide staining based flow cytometry (reference value: 5.4 %); type: functional; set-up: scale not given: the % may be the effect or the level left; how it was run: as §1
[19] = Inhibition of H2O2-induced apoptosis in human HBMEC2 cells assessed as normal cells at 3.13 uM preincubated for 24 hrs followed by H2O2 addition measured after 4 hrs by Annexin V-FITC/propidium iodide staining based flow cytometry (reference value: 62.1 %); type: functional, HBMEC-2; set-up: scale not given: the % may be the effect or the level left; how it was run: as §1

With `COc1cc(CNC(=O)/C=C/c2cc(OC)c(OC)cc2OC)ccc1O` the Activity [1] was 1%, the Activity (HBMEC-2 [2]) was “Active” and the Activity (HBMEC-2 [3]) was “Dose-dependent effect”. For the same compound, the Activity [4] was 0.1%, the Activity [5] was 0.1% and the Activity (HBMEC-2 [6]) was “Dose-dependent effect”. The Activity (SH-SY5Y [7]) was 74.7%, the Activity [8] was 19.3% and the Activity (Chorioallantoic membrane) was “Active”. For the same compound, the inhibition (SH-SY5Y [9]) was “Dose-dependent effect”, the Activity [10] was 10.2% and the Activity (SH-SY5Y [11]) was 0.1%. For the same compound, the Activity [12] was 8.3%, the Activity (SH-SY5Y [13]) was “Active” and the EC50 (SH-SY5Y [14]) was 2.41 µM. For the same compound, the Activity (SH-SY5Y [15]) was “Active”, the Activity (SH-SY5Y [16]) was 1.4% and the EC50 [17] was 3.26 µM. The Activity (SH-SY5Y [18]) was 2.6% and the Activity [19] was 80.5%.
